Data on seven molecules can be found in article PMC6044579 (ACS Omega, 2017).

In data set [1] the test system is SGC7901. The experiment in a line: MTT assay, SGC7901 gastric carcinoma cells. It is filed as cell-based, human. The note with it: read-out: anticancer activity (IC50) SGC7901. Put shortly: (§1)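 ATCC-sourced human cells kept at 37 °C, 5% CO2, humidified air. Cells treated with test compound at various concentrations for 96 h; DMSO as control, cisplatin as positive control. MTT (0.4 mg mL–1) added for a further 4 h, medium aspirated, formazan dissolved in DMSO, absorbance read at 490 nm. IC50 taken as the concentration giving 50% growth inhibition.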

The subject of data set [2] is A549. The experiment in a line: MTT assay, A549 cancerous alveolar epithelial cells. It is filed as cell-based, human. The note with it: read-out: anticancer activity (IC50) A549. In a few lines: as §1
For data set [3], the system named is HepG2. Description: MTT assay, HepG2 liver carcinoma cells. Format: cell-based, human. Put shortly: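 HepG2 cells from ATCC, kept at 37 °C, 5% CO2, humidified air. Cells were exposed to the test compound at various concentrations, with DMSO as control, for 96 h. MTT (0.4 mg mL–1) was then added for 4 h. Medium was aspirated, formazan dissolved in DMSO, and absorbance read at 490 nm. IC50 was taken as the concentration giving 50% growth inhibition.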

Data set [4] is described as follows: Fluorescence spectra and quantum yield. Format: physicochemical. The note with it: for λem – λabs, Stokes shift / λem, emission wavelength / λex, best excitation wavelength / ε × Φ, fluorescent brightness: ethanol as the solvent; for Φ, quantum yield: ethanol, rhodamine as the reference. In a few lines:
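Emission spectra recorded with xenon lamp excitation in 1.0 cm quartz cells at room temperature, excitation and emission slits 5.0 nm. Ethanolic compound solution (25 μg mL–1 before dilution) diluted in a 10 mL flask with buffer solutions, pH set with dilute HCl or NaOH, then equilibrated 2 min. Quantum yield in anhydrous ethanol from integrated emission relative to rhodamine 6G standard (5.0 μg mL–1 in anhydrous ethanol).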

Data set [5] in a line: UV-vis absorption spectra. It is filed as physicochemical. To be noted: ethanol as the solvent. Put shortly:
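Absorption spectra taken in 1.0 cm quartz cells in anhydrous ethanol at room temperature. Ethanolic compound solution (25 μg mL–1 before dilution) made up in a 10 mL volumetric flask and equilibrated 2 min before measurement.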

In data set [6] the test system is HT29. The experiment in a line: MTT assay, HT29 colorectal cancer cells. Format: cell-based, human. The note with it: read-out: anticancer activity (IC50) HT29. Put shortly: as §1
For data set [7], the system named is MRC-5. The experiment in a line: MTT assay, MRC-5 diploid fibroblasts. To be noted: read-out: anticancer activity (IC50) MRC-5. Format: cell-based, human. In a few lines: as §1
In data set [8] the test system is HepG2 liver carcinoma cells. Description: Clonogenic assay for long-term anticancer activity. Format: cell-based, human. To be noted: HepG2, 18 h exposure, colonies counted after 10 days. Put shortly: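 HepG2 cells seeded at 2 × 10^5 per well and attached overnight, then exposed 18 h to test compound at 0.01, 0.1, 1 or 10 μM, with vehicle alone as control. Replated at 700 cells/well in triplicate and grown 10 days at 37 °C, 5% CO2. Washed in ice-cold PBS, fixed in cold methanol 20 min, stained with 0.5% methylene blue 30 min; colonies of >50 cells counted. IC50 estimated from mean treated/untreated colony ratio.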

Data set [9] in a line: Cyclic voltammetry. To be noted: anhydrous ethanol, 1.0 × 10^–4 M, Fc/Fc^+ internal standard. It is filed as physicochemical. Put shortly: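 Three-electrode cell: Pt foil working electrode, Pt wire counter electrode, Ag/AgCl reference. Fc/Fc+ couple served as internal standard.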
The mark [10] stands for this setting: Homo sapiens, HepG2, 96 h, read-out: anticancer activity (IC50) HepG2, MTT assay, liver carcinoma cells, 96 h incubation.
Where [11] appears, read: read-out: anticancer activity (IC50) HepG2, MTT assay, liver carcinoma cells, 96 h incubation.

Read-outs that look alike come from different tables or passages of the source.

Take `COc1ccc(C(=O)C2=C3NCCCN3C3Oc4ccc(F)cc4C(=O)C3=C2)cc1` (centres unmarked) [3ac, 9-Fluoro-5-(4-methoxybenzoyl)-2,3,4,12a-tetrahydro-1H,7H-chromeno[3′,2′:5,6]pyrido-[1,2-a]pyrimidin-7-one]: the IC50 in data set [1] (Homo sapiens, SGC-7901, 96 h) was greater than 100 µM. Also, in data set [2] (Homo sapiens, A549, 96 h), the IC50 was greater than 100 µM. Besides, the half-inhibitory concentration (IC50) in data set [3] (setting [10]) is greater than 100 µM. In data set [4], the “λem – λabs, Stokes shift” value worked out at 79.0 nm; the “λem, emission wavelength” value came to 519.5 nm; the “λex, best excitation wavelength” value came to 464.0 nm; the “Φ, quantum yield” value is listed as 0.476. Moreover, the “λabs, maximal absorption wavelength” value in [5] came out at 440.5 nm.

Turning to `COc1ccc(C(=O)C2=C3NCCCN3C3Oc4ccc(Cl)cc4C(=O)C3=C2)cc1` (centres unmarked) [3ad, 9-Chloro-5-(4-methoxybenzoyl)-2,3,4,12a-tetrahydro-1H,7H-chromeno[3′,2′:5,6]pyrido-[1,2-a]pyrimidin-7-one], the IC50 in [6] (Homo sapiens, HT-29, 96 h) was 26.9 µM. Also, in data set [1] (Homo sapiens, SGC-7901, 96 h), the half-inhibitory concentration (IC50) was 18.7 µM. Further, the IC50 in data set [2] (Homo sapiens, A549, 96 h) came to 34.3 µM. For the same molecule, the IC50 in data set [3] (setting [10]) is 30.9 µM. The IC50 in [7] (Homo sapiens, MRC5, 96 h) turned out to be 34.9 µM. Also, in [4], the “ε × Φ, fluorescent brightness” value is 23.23 mL mg^–1 cm^–1; the “λem – λabs, Stokes shift” value stood at 80.0 nm; the “λem, emission wavelength” value is given as 520.0 nm; the “λex, best excitation wavelength” value was found to be 449.0 nm. In addition, the “Φ, quantum yield” value in data set [4] is reported as 0.464. Also, in [5], the “ε, absorption coefficient” value is given as 50.07 mL mg^–1 cm^–1 and the “λabs, maximal absorption wavelength” value was found to be 440.0 nm.

Take `COc1ccc(C(=O)C2=C3NCCCN3C3Oc4ccc(Br)cc4C(=O)C3=C2)cc1` (centres unmarked) [3ae, 9-Bromo-5-(4-methoxybenzoyl)-2,3,4,12a-tetrahydro-1H,7H-chromeno[3′,2′:5,6]pyrido-[1,2-a]pyrimidin-7-one]: the half-maximal inhibitory concentration (IC50) in [6] (Homo sapiens, HT-29, 96 h) came out at 18.8 µM. Also, the 50% inhibitory concentration (IC50) in data set [1] (Homo sapiens, SGC-7901, 96 h) is 17.8 µM. Moreover, the IC50 in data set [2] (Homo sapiens, A549, 96 h) worked out at 27.5 µM. In addition, the IC50 in data set [3] (setting [10]) was 15.4 µM. Further, in [7] (Homo sapiens, MRC5, 96 h), the IC50 was 31.3 µM. In data set [4], the “ε × Φ, fluorescent brightness” value is 10.08 mL mg^–1 cm^–1; the “λem – λabs, Stokes shift” value turned out to be 79.0 nm; the “λem, emission wavelength” value was 520.5 nm; the “λex, best excitation wavelength” value is listed as 466.0 nm. Moreover, the “Φ, quantum yield” value in data set [4] was 0.428. Moreover, in data set [5], the “ε, absorption coefficient” value worked out at 23.56 mL mg^–1 cm^–1 and the “λabs, maximal absorption wavelength” value amounted to 441.5 nm.

For `COc1ccc(C(=O)C2=C3NCCCCN3C3Oc4ccc(F)cc4C(=O)C3=C2)cc1` (centres unmarked) [3fc, 10-Fluoro-6-(4-methoxybenzoyl)-1,2,3,4,5,13a-hexahydro-8H-chromeno[3′,2′:5,6]pyrido-[1,2-a][1,3]diazepin-8-one], in [6] (Homo sapiens, HT-29, 96 h), the IC50 is 29.8 µM. Further, the IC50 in [1] (Homo sapiens, SGC-7901, 96 h) stood at 26.7 µM. Further, in data set [2] (Homo sapiens, A549, 96 h), the IC50 stood at 39.6 µM. In data set [3] (setting [10]), the IC50 is 18.9 µM. Further, the IC50 in data set [7] (Homo sapiens, MRC5, 96 h) stood at 48 µM. In [4], the “ε × Φ, fluorescent brightness” value is 74.72 mL mg^–1 cm^–1; the “λem – λabs, Stokes shift” value is on record as 83.5 nm; the “λem, emission wavelength” value was 525.5 nm; the “λex, best excitation wavelength” value was 461.0 nm. Further, the “Φ, quantum yield” value in [4] was found to be 0.671. Moreover, in data set [5], the “ε, absorption coefficient” value was found to be 111.53 mL mg^–1 cm^–1 and the “λabs, maximal absorption wavelength” value is 442.0 nm.

Turning to `COc1ccc(C(=O)C2=C3NCCCCN3C3Oc4ccc(Cl)cc4C(=O)C3=C2)cc1` (centres unmarked) [3fd, 10-Chloro-6-(4-methoxybenzoyl)-1,2,3,4,5,13a-hexahydro-8H-chromeno[3′,2′:5,6]pyrido-[1,2-a][1,3]diazepin-8-one], the IC50 in [6] (Homo sapiens, HT-29, 96 h) was determined as 26.8 µM. In addition, the “IC50, colony-forming ratio” value in data set [8] was determined as 5.99 µM. Besides, the IC50 in data set [1] (Homo sapiens, SGC-7901, 96 h) is 14.8 µM. Also, the IC50 in [2] (Homo sapiens, A549, 96 h) is 33.5 µM. Moreover, the IC50 in data set [3] (setting [10]) came to 11.2 µM. In data set [7] (Homo sapiens, MRC5, 96 h), the IC50 came out at 33.1 µM. Further, in data set [4], the “ε × Φ, fluorescent brightness” value came to 53.75 mL mg^–1 cm^–1; the “λem – λabs, Stokes shift” value came to 83.0 nm; the “λem, emission wavelength” value is on record as 526.0 nm; the “λex, best excitation wavelength” value worked out at 470.0 nm. The “Φ, quantum yield” value in data set [4] amounted to 0.663. Further, in [5], the “ε, absorption coefficient” value is recorded as 81.07 mL mg^–1 cm^–1 and the “λabs, maximal absorption wavelength” value is 443.0 nm. Also, in data set [9], the “first onset of reduction” value is recorded as −1.04 V and the reversible reduction wave is listed as −1.19 V.

`COc1ccc(C(=O)C2=C3NCCCCN3C3Oc4ccc(Br)cc4C(=O)C3=C2)cc1` (centres unmarked) [3fe, 10-Bromo-6-(4-methoxybenzoyl)-1,2,3,4,5,13a-hexahydro-8H-chromeno[3′,2′:5,6]pyrido-[1,2-a][1,3]diazepin-8-one]: the IC50 in data set [6] (Homo sapiens, HT-29, 96 h) was determined as 13.3 µM. Also, the IC50 in [1] (Homo sapiens, SGC-7901, 96 h) is 13.5 µM. In addition, in data set [2] (Homo sapiens, A549, 96 h), the IC50 stood at 27.5 µM. Further, the half-maximal inhibitory concentration (IC50) in data set [3] (setting [10]) is less than 10 µM. In addition, in [3] (setting [11]), the half-inhibitory concentration (IC50) came out at 9.5 µM. Besides, the IC50 in data set [7] (Homo sapiens, MRC5, 96 h) worked out at 34.8 µM. For the same molecule, in [4], the “ε × Φ, fluorescent brightness” value is 37.33 mL mg^–1 cm^–1; the “λem – λabs, Stokes shift” value turned out to be 82.5 nm; the “λem, emission wavelength” value is 526.0 nm; the “λex, best excitation wavelength” value came to 470.0 nm. For the same molecule, in data set [4], the “Φ, quantum yield” value was found to be 0.329. In data set [5], the “ε, absorption coefficient” value amounted to 113.48 mL mg^–1 cm^–1 and the “λabs, maximal absorption wavelength” value worked out at 443.5 nm.

`N.N.[Cl][Pt][Cl]` [DDP, Cisplatin, reference compound]: the IC50 in data set [6] (MTT assay, colorectal cancer cells, 96 h incubation) was determined as 14.3 µM; in data set [1] (MTT assay, gastric carcinoma cells, 96 h incubation), 2.3 µM; in [2] (MTT assay, cancerous alveolar epithelial cells, 96 h incubation), 8.4 µM; in data set [3] (setting [11]) it was 3 µM; in data set [7] (MTT assay, diploid fibroblasts (normal cells), 96 h incubation), 8.2 µM.
